High-throughput results as filed in PubChem BioAssay.
Rows were chosen to be rich in hits. Some 3.5% of all compounds tested hit in one or more screens of this group.
MrgX1 antag: blocks BAM8-22 activation of human MrgX1 receptor; Q96LB2; B-score at 10 µM; hit rate 1.3% among 310,000; MRGX1-HEK293 calcium flux, Fluo-4, BAM8-22 antagonism; hits give low values; AID 588676;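 active = calcium-response B-score plate-corrected more than 3 library SD below zero, starting fluorescence within 5 deviations, no agonist response on first addition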;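 note: peak minus trough fluorescence over baseline after final BAM8-22 challenge near maximal dose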
Target sequence (Q96LB2 whole entry, looked up): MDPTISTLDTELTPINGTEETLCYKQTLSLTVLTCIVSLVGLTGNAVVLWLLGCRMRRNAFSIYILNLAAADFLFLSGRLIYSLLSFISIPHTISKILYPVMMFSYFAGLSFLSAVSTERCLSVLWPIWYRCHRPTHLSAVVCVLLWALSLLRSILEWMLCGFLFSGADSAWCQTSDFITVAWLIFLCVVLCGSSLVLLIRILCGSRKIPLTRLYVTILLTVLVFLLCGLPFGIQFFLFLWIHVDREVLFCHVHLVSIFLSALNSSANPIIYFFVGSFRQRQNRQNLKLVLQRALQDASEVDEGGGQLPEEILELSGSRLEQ
RGS4 act: RGS4 potentiation or activation | HEK293 M3R/inducible RGS4, carbachol calcium flux Fluo4; hits give low values | B-score at 10 µM | hit rate 0.92% among 310,000;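 active = B-score of the integrated calcium signal more than 4 SD below the library mean, with starting fluorescence not abnormally high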;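 note: negative B-score means reduced calcium response which marks RGS4 activation or potentiation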
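System: HEK293 FlpIn-TREx cells, stable M3R, doxycycline-inducible RGS4. Timing: overnight RGS4 induction, 30 min dye load 37 °C, 20 min compound RT. Also added: carbachol, ECmax concentration. Measured by: Fluo4 fluorescence kinetic imaging of calcium. Evaluation: integrated calcium ratio converted to B score.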
RGS4 inh: human RGS4 inhibition; P49798; HEK293 M3R/RGS4 inducible, Fluo-4 calcium flux; hits give high values; triggered by carbachol at its EC20; B-score at 10 µM; hit rate 0.45% among 310,000; AID 463165;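 active = B-score, a plate-corrected calcium signal, over three deviations above library mean, with baseline fluorescence within five deviations of library mean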;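 note: RGS4 expression induced by doxycycline in cells with stable M3 receptor; B-score is computed from the integrated fluorescence ratio over baseline after carbachol; higher B-score means a larger calcium signal and so more RGS4 inhibition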
Target sequence (P49798 whole entry, looked up): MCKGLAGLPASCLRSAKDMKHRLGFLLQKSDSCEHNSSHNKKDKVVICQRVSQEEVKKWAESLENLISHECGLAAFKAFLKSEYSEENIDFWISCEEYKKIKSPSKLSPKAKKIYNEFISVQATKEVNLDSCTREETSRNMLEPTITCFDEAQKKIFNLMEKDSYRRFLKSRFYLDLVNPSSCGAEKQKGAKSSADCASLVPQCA
MrgX1 agonist: activates human MrgX1 receptor signaling; Q96LB2; MrgX1-HEK293 cells, Fluo-4 calcium fluorescence, agonist mode; hits give high values; B-score at 10 µM; hit rate 0.44% among 310,000;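 active = calcium response B-score plate-corrected fluorescence ratio at least 3 library SD, with starting fluorescence B-score inside 5 SD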
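Material – MrgX1-expressing HEK293 cells · Input – 15,000 cells seeded per well · Dosing – compound as first of three additions · Times – overnight seeding, then 1 h dark dye loading · Measured by – kinetic Fluo-4 NW fluorescence of intracellular calcium · Read-out – B-scored fluorescence response ratio · Benchmarks – positive and negative control wells on each plate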
MrgX1 allo act: human MrgX1 positive allosteric modulation, primary screen; Q96LB2; MrgX1-HEK293, Fluo-4 calcium flux, FDSS; hits give high values; hit rate 0.63% among 310,000; B-score at 10 µM; AID 588675;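 active = plate-corrected calcium response at least 3 library SD above typical, normal starting fluorescence, not activating the receptor alone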;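 note: compound read alongside a low EC10 to EC30 dose of BAM8-22 agonist; peak minus trough fluorescence over baseline measured at the second addition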
MrgX1 antag conf: human MrgX1 receptor antagonism, re-confirmation screen. AID 602420. shares compounds with MrgX1 antag. MrgX1-HEK293, BAM8-22 calcium flux, Fluo-4; hits give low values. hit rate 19% among 2,300. remaining BAM8-22 calcium response % of control (hits give low values), % at 10 µM;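 active = remaining agonist calcium response no higher than 100% minus 3 SD of agonist-only control wells, with starting fluorescence near control levels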;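 note: agonist BAM8-22 given at a near maximal EC90 to ECmax level; peak minus minimum fluorescence divided by baseline after agonist addition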
HEK293 Ca flux: counter-screen for MrgX1 antagonists: effect in parental HEK293 cells | shares compounds with MrgX1 antag | hit rate 2% among 4,000 | Fluo-4 calcium fluorescence, FDSS | fluorescence ratio F(max-min)/F0 at 10 µM | AID 624111;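 active = duplicate-averaged calcium fluorescence ratio at least three times the standard deviation of buffer wells, a nonspecific response in parental cells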
HEK293 Ca counter: counter-screen for MrgX1 allosteric activators: effect in parental HEK293 cells; shares compounds with MrgX1 antag; AID 624114; hit rate 0.4% among 4,000; fluorescence ratio F(max-min)/F0 at 10 µM; parental HEK293 calcium flux, Fluo-4 fluorescence ratio; hits give high values;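 active = calcium fluorescence ratio, averaged over duplicates, at least 3 SD of the buffer-well ratio, meaning a nonspecific response in receptor-free cells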;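 note: untransfected parental HEK293 lacking MrgX1 used as counterscreen for MrgX1 allosteric activators; fluorescence change taken during the second addition on a kinetic imager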
HEK293 Ca cntr2: counter-screen for MrgX1 activators: effect in parental HEK293 cells. shares compounds with MrgX1 antag. Fluo-4 calcium fluorescence (FDSS); hits give high values. fluorescence ratio F(max-min)/F0 at 10 µM. hit rate 8.7% among 4,000. AID 624115;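 active = calcium fluorescence ratio at least three times the spread of buffer wells, meaning a non-specific response in parental cells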
Starred values were filed as active, the others as inactive; i = inactive; / = not tested or not shown.

SMILES | MrgX1 antag | RGS4 act | RGS4 inh | MrgX1 agonist | MrgX1 allo act | MrgX1 antag conf | HEK293 Ca flux | HEK293 Ca counter | HEK293 Ca cntr2
CC(=O)Nc1ccc(NC(=O)Cn2cnc3c(nnn3Cc3ccc(F)cc3)c2=O)cc1 | -6.8* | i | i | i | i | i | i | i | i
O=C(CCSc1ccccc1)NCc1cccnc1 | -5.5* | i | i | i | i | 85%* | i | i | i
CN=Cc1cc(-c2ccccc2)sc1O | -6.2* | i | i | i | i | i | i | i | i
CCOC(=O)c1cnn(-c2ccc(C)cc2)c1N | -4.7* | i | i | i | i | i | i | i | i
CC(=Nc1ccc(C)cc1)c1sc2ccccc2c1O | i | i | i | i | i | / | / | / | /
CN(/N=C/c1ccc(-c2ccc([N+](=O)[O-])cc2)o1)c1ccccc1 | -11* | i | i | i | i | i | i | i | i
O=C(CSc1n[nH]c(=O)n1C1CC1)Nc1ccccc1 | i | i | i | i | i | / | / | / | /
COCC(=O)N(Cc1cc2ccc(C)cc2[nH]c1=O)c1ccc(C)cc1C | i | i | i | i | i | / | / | / | /
COc1cc2[nH]c(C(=O)N3CCc4ccccc43)cc2c(OC)c1OC | i | i | i | i | i | / | / | / | /
O=C1CCc2cc(S(=O)(=O)N3CCN(c4ccccc4F)CC3)ccc2N1 | -5* | i | i | i | i | i | i | i | i
Cn1cc(C(=O)C(=O)NC2CCCCC2)c2ccccc21 | i | i | i | i | i | / | / | / | /
COc1ccc(C)cc1S(=O)(=O)N(CC(=O)N1CCCC1)c1ccccc1 | -5.8* | i | i | i | i | i | i | i | i
COc1ccc(-c2[nH]ncc2CN2CCCO2)cc1F | i | i | i | i | i | / | / | / | /
Cc1cccc(NC(=O)C2CCCN(c3ncnc4c3nc3n4CCCCC3)C2)n1 (stereo not drawn) | i | i | i | i | i | / | / | / | /
CCN1c2ccccc2-c2nc3ccccc3n2C1c1cccs1 (stereo not drawn) | -6.1* | i | i | i | i | i | i | i | i
O=C(COC(=O)CCC(=O)c1cccs1)Nc1ccccc1[N+](=O)[O-] | i | i | i | i | i | / | / | / | /
C/C(=C\c1ccccc1)C(=O)NCCc1ccccc1 | i | i | i | i | i | / | / | / | /
CN(C)CCOC(=O)NCC12CC3CC(CC(C3)C1)C2 | i | i | i | i | i | / | / | / | /
N#C/C(=C\c1ccc(F)cc1)c1nc(-c2ccco2)cs1 | i | i | i | i | i | / | / | / | /
CN1C(C)(C)CCCC1(C)C | -7* | / | / | i | i | 77%* | i | i | i
Cc1cccc(NC(=O)CC2CCC2)c1 | -5.8* | i | i | i | i | i | i | i | i
Cc1ccc(/C=C/C(=O)c2ccccc2O)cc1 | i | i | i | i | i | / | / | / | /
Cc1cccc(N(C)S(=O)(=O)c2cc3c(cc2C)n(C)c(=O)c(=O)n3C)c1 | -4.7* | i | i | i | i | i | i | i | i
CCc1c(C)c2c(C)nn(-c3ccccc3)c2[nH]c1=O | -4.6* | i | i | i | i | 85%* | i | i | i
O=C(NNC1=C(C(=O)C(F)(F)F)CCC1)c1ccccc1O | i | i | i | i | i | / | / | / | /
SMILES | MrgX1 antag | RGS4 act | RGS4 inh | MrgX1 agonist | MrgX1 allo act | MrgX1 antag conf | HEK293 Ca flux | HEK293 Ca counter | HEK293 Ca cntr2
CC1CCC(NC(=O)c2ccc(NC3=NC4CS(=O)(=O)CC4S3)cc2)CC1 (stereo not drawn) | i | i | i | i | i | / | / | / | /
Cc1cccc2cc3c(N)c(C(=O)N4CCc5ccccc54)sc3nc12 | -8.4* | i | i | i | i | i | 0.48* | i | 59*
CCC(=O)N1CCc2cc(Br)cc(S(=O)(=O)CC(=O)OC)c21 | -5.9* | i | i | i | i | i | i | i | i
CN1C(=O)CC(N2CCN(CC(N)=O)CC2)C1=O (stereo not drawn) | -5.6* | i | i | i | i | i | i | i | i
O=C(CSc1n[nH]c(=O)n1C1CC1)Nc1cc(Cl)ccc1Oc1ccccc1 | -8.4* | i | i | i | i | i | i | i | i
O=C1c2cccc3c(N4CCCCC4)ccc(c23)C(=O)N1c1cccc(O)c1 | -5.2* | i | i | i | i | i | i | i | i
c1cc(CNc2ccc3c(c2)OCO3)ccn1 | i | i | i | i | i | / | / | / | /
O=C(CSc1nnc(CN2CCCCCC2=O)n1-c1ccccn1)NCC(F)(F)F | -4.6* | i | i | i | i | i | i | i | i
O=C(CNC(=O)c1ccc(Br)o1)NCc1ccc(Cl)cc1Cl | -4.8* | i | i | i | i | i | i | i | i
COc1ccc(CCNc2nc(N3CCOCC3)nc(N3CCOCC3)n2)cc1OC | -5.9* | i | i | i | i | i | i | i | i
CCC(=O)O/N=C(\N)c1ccc(Oc2cc(C)c(Cl)c(C)c2)c([N+](=O)[O-])c1 | i | i | i | i | i | / | / | / | /
CCSc1nc(C(F)(F)F)cc(=O)n1-c1ccccc1 | i | i | i | i | i | / | / | / | /
COc1ccc2nc(N)sc2c1 | i | i | i | i | i | / | / | / | /
O=C(Cc1cccs1)Nc1cccc(-c2nnc(-c3ccco3)o2)c1 | -7.4* | i | i | i | i | i | i | i | i
CCC(C)(C)NC(=O)C(c1ccc(C)o1)N(Cc1ccc2c(c1)OCO2)C(=O)c1snc(C(N)=O)c1N (stereo not drawn) | i | i | i | i | i | / | / | / | /
COc1ccc(OC)c(CCNC(=O)c2ccc3c(c2)N(Cc2ccc(F)cc2)CCS3)c1 | i | i | i | i | i | / | / | / | /
